Published values pooled from the literature.
Each line is one published result; the experiments were not run side by side.
Target: Homeodomain-interacting protein kinase 1 (HIPK1, Homo sapiens, UniProt Q86Z02)
Read-out: enzyme activity
Action: inhibitor

With `N#Cc1cccc(Nc2nc3cc(C(=O)O)ccc3c3cnccc23)c1` the remaining activity was 5% (radiometric; 1 µM).
The remaining activity of `COc1cc(Cl)c(C(=O)N[C@@H](CN[C@H]2CC[C@@H](N)CC2)Cc2ccc(C#N)cc2)cc1-c1ccc(CN[C@H](C)c2ccc(C)cc2)o1` is reported as 101% (1 µM).
`Cc1cnc(NC2CCOCC2)nc1-n1cnc(C(=O)NC(CN)c2cc(F)cc(Cl)c2)c1` (stereo not shown) gave a remaining activity of 87% (radiometric; 1 µM).
`CCCOc1ccc(OC)c(F)c1C(=O)c1ccc(C(=O)N[C@@H]2CNC[C@H]2NC(=O)c2ccc3[nH]ncc3c2)cc1` gave a remaining activity of 97% (10 µM).
With `O=C(O)c1ccc2c(c1)nc(Nc1ccccc1Cl)c1ncncc12` the remaining activity was 13% (radiometric; 1 µM).
With `O=C(Nc1cnn(-c2csc(C(=O)NC3COC3)c2)c1)Nc1c(F)cccc1Cl` the remaining activity was 91.7% (5 µM).
`O=C(O)c1ccc2c(c1)nc(Nc1ccc(Cl)cc1)c1ncncc12` has a remaining activity of 4% (radiometric; 1 µM).
`Cc1ccc(C(=O)Nc2ccc(CN3CCN(C)CC3)c(C(F)(F)F)c2)cc1C#Cc1cnc2cccnn12` has a remaining activity of 86% (23.5 nM).
`O=C(O)c1ccc2c(c1)nc(NCc1ccccc1)c1ncncc12` gave a remaining activity of 70% (radiometric; 1 µM).
`CCN(CC)c1ccc(C2=NNC(=O)CC2C)cc1[N+](=O)[O-]` (stereo not shown) gave a remaining activity of 132% (10 µM).
`CC(C)(O)[C@H]1CC[C@H](Nc2ccc3ncc(-c4cccc(C(F)(F)F)c4)n3n2)CC1` has a remaining activity of 83.9% (1 µM).
With `O=C(Nc1cnn(-c2csc(C(=O)NC3COC3)c2)c1)Nc1ccccc1Cl` the remaining activity was 96.3% (5 µM).
`COc1cc(Nc2cnc(C#N)c(O[C@H](C)CN(C)C)n2)ncc1-c1cnn(C)c1` gave a remaining activity of 107% (radiometric; 10 µM).
With `CC(C)(C)c1nc(-c2cccc(NS(=O)(=O)c3c(F)cccc3F)c2F)c(-c2ccnc(N)n2)s1` the remaining activity was 87% (radiometric; 1 µM).
For `O=C(O)c1ccc2c(c1)nc(NCCc1cccc(F)c1)c1ncncc12`, the remaining activity was 15% (radiometric; 1 µM).
For `Oc1cccc(-c2nc(N3CCOCC3)c3oc4ncccc4c3n2)c1`, the remaining activity was 63% (10 µM).
`CC(C)(C)c1nc2c(s1)c1nc(N)ncc1c1ccc(NS(=O)(=O)c3c(F)cccc3F)c(F)c12` has a remaining activity of 81% (radiometric; 1 µM).
`O=C(O)c1ccc2c(c1)nc(Nc1cccc(F)c1)c1ccncc12` has a remaining activity of 6% (radiometric; 1 µM).
With `Cn1c(=O)n(-c2ccc(C(C)(C)C#N)cc2)c2c3cc(-c4cnc5ccccc5c4)ccc3ncc21` the remaining activity was 89% (10 µM).
